# Bioassay records from PubChem BioAssay.
# ARNT TACC3 PPI = disruptors of human ARNT/TACC3 interaction; Q9Y6A5; AlphaScreen His-ARNT PAS-B/GST-TACC3 binding, luminescence; TACC3 fragment carries E629A point mutation; inhibition, % at 9.99 µM; 390,000 compounds, 0.66% hits;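 active = mean inhibition of replicates at least 50% and at least half of replicates each reaching 50%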;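 note: 0% = complete ARNT plus TACC3 wells and 100% = ARNT alone without TACC3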
# ERAP1 HTS inh = inhibitors of human ERAP1 aminopeptidase; Q9NZ08; recombinant ERAP1, Leu-AMC fluorescence, 60 min; inhibition, % at 10.7 µM; 340,000 compounds, 0.15% hits; AID 652197;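 active = mean replicate inhibition of at least 30%, or all replicates individually reaching that 30% level; inactive = mean below 30% and not every replicate reaching it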;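 note: 0% = neutral control wells and 100% = L-leucinethiol positive control wells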
# S100A4 MyoIIA = blocks human S100A4 binding to myosin IIA peptide; S100A4/TAMRA-MyoIIA peptide fluorescence polarization; inhibition, % at 10.7 µM; P26447; 360,000 compounds, 0.14% hits; AID 652163;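 active = mean inhibition of at least 70% across replicates, with every replicate also reaching that level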
# Target sequence (P26447 whole entry, looked up): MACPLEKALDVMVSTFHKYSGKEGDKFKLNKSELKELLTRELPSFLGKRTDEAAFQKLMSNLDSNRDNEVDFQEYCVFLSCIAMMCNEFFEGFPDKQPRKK
#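 assay system = human S100A4 monomer with TAMRA-labelled myosin IIA peptide | also added = labelled myosin peptide probe, 5 nM | incubation = 5 min between mix addition and reading | control set = DMSO and TFP controls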
# Casp6 inh = blocks human caspase-6 cleavage activity; P55212; 350,000 compounds, 0.53% hits; purified caspase-6, Z-VEID-R110 cleavage fluorescence; inhibition, % at 12.5 µM;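 active = mean inhibition across replicates at least about 35%, with every replicate also reaching that limit, limit read from the data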;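 note: 0% = median of neutral control wells and 100% = no fluorescence left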
# Target sequence (P55212 24-179 limits assumed): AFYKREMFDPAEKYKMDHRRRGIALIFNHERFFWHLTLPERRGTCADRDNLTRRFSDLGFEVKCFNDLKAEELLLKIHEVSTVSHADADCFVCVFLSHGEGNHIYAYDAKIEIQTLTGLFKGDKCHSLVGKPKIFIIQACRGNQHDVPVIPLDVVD
# Target sequence (P55212 194-293 limits assumed): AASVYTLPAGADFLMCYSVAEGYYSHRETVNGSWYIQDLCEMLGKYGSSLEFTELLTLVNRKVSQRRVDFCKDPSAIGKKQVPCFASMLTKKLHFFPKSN
# rRNA inh HTS = selective bacterial rRNA inhibition in E. coli | 350,000 compounds, 1.6% hits | GFP signal change (wild-type ribosome), % (test concentration not listed) | AID 720706 | E. coli WT GFP vs humanized-ribosome RFP mutants, fluorescence, 24 h; active compounds read low; DMSO median 0, no signal -100;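 active = significant combined selectivity score with lowered wild-type GFP, culture density cut under 30%, mutant RFP and density less affected; inactive = any of these conditions unmet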
# PGC1a acetyl inh = lowers PGC1a acetylation signal in U2OS cells; AlphaScreen anti-acetyl-lysine; with virally co-expressed GCN5 acetyltransferase; inhibition, % at 15.6 µM; 350,000 compounds, 0.17% hits; AID 651687;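 active = every replicate shows inhibition of at least 40%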;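 note: 0% = neutral control wells and 100% = positive control wells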
# Numbers without * were called inactive; x = no result given. This is a sample that favours compounds with a hit; in the whole collection about 2.4% have one here.
SMILES,ARNT TACC3 PPI,ERAP1 HTS inh,S100A4 MyoIIA,Casp6 inh,rRNA inh HTS,PGC1a acetyl inh
C[C@@H]1CCCCO[C@H](CN(C)C(=O)CCCN(C)C)[C@@H](C)CN([C@@H](C)CO)C(=O)c2cc(NC(=O)Nc3ccccc3)ccc2O1,-2,0,-1,-1,2,0
O=C1C(=Cc2ccco2)CCCC1=Cc1ccco1,18,3,-9,72*,15,-19
N#CC1(NC(=O)CSc2nc3ccc([N+](=O)[O-])cc3s2)CCCCC1,6,-5,-1,1,-17*,x
CCOc1cc(/C=N/NC(=O)c2c(-c3ccccc3)noc2C)ccc1O,x,1,4,-2,4,x
C[C@H]1CCCCO[C@H](CN(C)C(=O)Cc2ccccc2)[C@@H](C)CN([C@@H](C)CO)C(=O)c2cc(NC(=O)Nc3ccccc3)ccc2O1,-4,-1,-4,0,-3,3
Cc1ccc(C(=O)CSc2nc(C)cc(=O)[nH]2)cc1,-10,x,x,x,x,4
C[C@H]1CN([C@@H](C)CO)S(=O)(=O)c2ccc(-c3ccc(C(=O)N(C)C)cc3)cc2O[C@@H]1CN(C)C(=O)Nc1ccccc1F,-6,1,-93,-3,-1,1
CC(C)(C)CC(C)(C)Nc1c(-c2ccc(O)cc2)nc2cnccn12,0,-20,-8,1,-25*,0
O=C(O)CC1(c2ccccc2)C(=O)c2ccccc2C1=O,-10,x,x,x,x,0
Cc1ccc(S(=O)(=O)N(C)C[C@H]2OCCCC[C@H](C)Oc3ccc(NC(=O)C4CCCCC4)cc3C(=O)N([C@@H](C)CO)C[C@@H]2C)cc1,-7,x,x,x,3,x
Cc1cccc(N2C(=O)C(O)=C(C(=O)c3cccs3)C2c2ccc(Cl)cc2)n1 (stereo not drawn),-6,3,4,4,-34*,x
O=C(O)c1ccc(-n2cccc2/C=N\NC(=O)c2cc3cc(Br)ccc3o2)cc1,0,x,7,64*,19,9
Cc1ccc(C(NC(=O)C(C)C)c2cc([N+](=O)[O-])c3cccnc3c2O)cc1 (stereo not drawn),50*,x,x,x,x,x
O=C(COC(=O)Cn1nnc(-c2ccccc2)n1)Nc1ccccc1Br,-3,3,1,5,16,3
CN(C)C(CNc1ncnc2sc3c(c12)CCCCC3)c1ccco1 (stereo not drawn),8,4,-6,6,-38*,-1
O=C1C(=Cc2ccco2)CCC1=Cc1ccco1,-2,4,0,88*,19,13
COCC(=O)N1CC[C@@H]2[C@H]1c1cc(-c3cccc(OC)c3)ccc1N(C)[C@H]2CO,-4,0,2,-1,1,-4
O=C1NC(=O)/C(=C\c2ccccc2OCc2ccccc2)S1,-7,-1,5,2,-52,11
Cc1ccc(NC(=O)CN(C)CC(=O)Nc2ccc(F)c(Cl)c2)cc1,-5,0,-6,1,-52,0
COc1ccc(Cc2nnc(N/N=C/c3ccc(O)cc3)[nH]c2=O)cc1OC,92*,x,x,x,x,x
Cc1ccc(NC(=O)Cn2c(CCC(=O)O)ccc2-c2ccc(Cl)cc2)cc1,-3,1,-2,-2,-25*,-4
CC(=O)Nc1ccc2nc(NC(=O)c3cccnc3)sc2c1,x,-3,3,2,32,-4
CCS(=O)(=O)c1ccc(O)c(NC(=O)COc2ccc(Br)cc2)c1,4,8,0,0,-39,97*
COc1ccc(OCCCN2CCCCCC2)cc1,47*,x,x,x,x,12
O=C(C[C@@H]1CC[C@@H](NS(=O)(=O)c2cccc(F)c2)[C@@H](CO)O1)NCc1ccc2c(c1)OCO2,1,2,7,0,-2,-7
SMILES,ARNT TACC3 PPI,ERAP1 HTS inh,S100A4 MyoIIA,Casp6 inh,rRNA inh HTS,PGC1a acetyl inh
C[C@@H]1CN([C@@H](C)CO)C(=O)c2cccc(NC(=O)Nc3cccc4ccccc34)c2O[C@H]1CN(C)CC1CC1,31,1,-10,38*,-5,-2
ON(CCc1ccncc1)Cc1ccccc1,-4,1,72*,-6,13,-8
CCN1C(=O)CC(C(=O)NC)SC1=Nc1cc(Cl)c(O)c(Cl)c1 (stereo not drawn),23*,x,x,x,x,x
CCC1COC(c2cccn2Cc2ccc(Cl)cc2)=N1 (stereo not drawn),x,2,-4,2,-22*,-7
Cc1ccc(N/N=C(\C#N)C(N)=S)cc1C,-5,5,9,-1,-33*,x
O=[N+]([O-])c1ccc(Cc2ccccn2)cc1,-5,-1,1,34,-3,5
Cc1ccccc1-c1ccc([C@@H]2[C@@H](CO)N3C(=O)CN(C(=O)c4cccnc4)C[C@@H]23)cc1,x,x,x,x,-1,x
COc1ccc(-c2ccc(SCC(=O)c3cccs3)nn2)cc1OC,-3,2,-9,4,-34*,-31
O=C(/C=C/c1cccc([N+](=O)[O-])c1)NCCSCc1ccc(Cl)cc1,-2,13,3,2,-20*,x
c1ccc(-c2nnc(-c3ccccn3)c(-c3ccccn3)n2)nc1,x,-4,-4,-1,-25,1
C(=N\c1nccs1)/c1c[nH]c2ccccc12,40*,x,x,x,x,3
O=C(CSCc1ccc(Cl)cc1Cl)Nc1ccc(O)cc1C(=O)O,-11,-6,-3,13,2,-8
O=C(Nc1cccnc1)c1ccc(Cl)c(S(=O)(=O)N2CCc3ccccc32)c1,1,3,-1,-3,-26*,x
Cc1c(C(=O)N(Cc2ccc(F)cc2)C2CCS(=O)(=O)C2)oc2ccccc12 (stereo not drawn),-6,0,14,-1,-23*,7
C[C@H]1CN([C@@H](C)CO)C(=O)c2cccc(N(C)C)c2O[C@@H]1CN(C)S(=O)(=O)c1ccc(Cl)cc1,3,0,11,0,-7,-2
CC(=O)NC[C@@H]1[C@H](c2ccc(-c3ccccc3)cc2)[C@@H](CO)N1C(=O)C1CC1,2,4,2,-2,0,-15
Cc1cc(C(=O)O)ccc1-c1ccc(/C=C2\SC(=O)N(CC(=O)Nc3ccc4c(c3)OCO4)C2=O)o1,-16,-2,-4,3,9,x
COC(=O)c1sccc1NC(=O)NC1CCCCC1,-4,x,-4,2,-1,-6
O=C(NCC[C@@H]1CC[C@@H](NC(=O)C2CCCC2)[C@H](CO)O1)c1cc(Cl)cc(Cl)c1,-3,-3,9,2,-6,-6
CCC(/C=C1\Sc2ccc(OC)cc2N1CC)=C\c1sc2ccc(OC)cc2[n+]1CCCS(=O)(=O)[O-],1,1,99*,2,6,x
